Laboratory results as given in ChEMBL document CHEMBL2163245 (J Med Chem, 2012).
Activity calls are given as the source filed them. The calls are words filed in the database; no cut-off is given here.

Columns and labels:
Plasma = assay: Fraction unbound in rat plasma; format: ADME, cell-free
Brain = assay: Fraction unbound in rat brain homogenate; format: ADME, tissue-based
[1] = Drug uptake in Sprague-Dawley rat brain at 10 mg/kg, ip after 1 hr by LC/MS analysis; format: ADME, organism-based; design: dose 10 mg/kg, route intraperitoneal; settings: read-out: Drug uptake
Outline: (§1)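 Male Sprague-Dawley rats (250 g) dosed 10 mg/kg i.p., formulated 3 mg/mL in 10% Tween 80/sterile water. Blood (cardiac puncture) and brain taken at 1 h. Brain washed in cold PBS, frozen, homogenized 1:3 (w/w) in 70:30 isopropanol:water. Plasma and homogenate precipitated with acetonitrile containing carbamazepine internal standard, diluted 1:1 with water, quantified by ESI LC/MS/MS using MRM in positive mode.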

[2] = Plasma concentration in Sprague-Dawley rat at 10 mg/kg, ip after 1 hr by LC.MS analysis; format: ADME, organism-based; design: dose 10 mg/kg, route intraperitoneal; outline: as §1
[3] = target: Voltage-gated inwardly rectifying potassium channel KCNH2 (Homo sapiens, UniProt Q12809); assay: Inhibition of human ERG
Chain of Voltage-gated inwardly rectifying potassium channel KCNH2 (Q12809 whole entry): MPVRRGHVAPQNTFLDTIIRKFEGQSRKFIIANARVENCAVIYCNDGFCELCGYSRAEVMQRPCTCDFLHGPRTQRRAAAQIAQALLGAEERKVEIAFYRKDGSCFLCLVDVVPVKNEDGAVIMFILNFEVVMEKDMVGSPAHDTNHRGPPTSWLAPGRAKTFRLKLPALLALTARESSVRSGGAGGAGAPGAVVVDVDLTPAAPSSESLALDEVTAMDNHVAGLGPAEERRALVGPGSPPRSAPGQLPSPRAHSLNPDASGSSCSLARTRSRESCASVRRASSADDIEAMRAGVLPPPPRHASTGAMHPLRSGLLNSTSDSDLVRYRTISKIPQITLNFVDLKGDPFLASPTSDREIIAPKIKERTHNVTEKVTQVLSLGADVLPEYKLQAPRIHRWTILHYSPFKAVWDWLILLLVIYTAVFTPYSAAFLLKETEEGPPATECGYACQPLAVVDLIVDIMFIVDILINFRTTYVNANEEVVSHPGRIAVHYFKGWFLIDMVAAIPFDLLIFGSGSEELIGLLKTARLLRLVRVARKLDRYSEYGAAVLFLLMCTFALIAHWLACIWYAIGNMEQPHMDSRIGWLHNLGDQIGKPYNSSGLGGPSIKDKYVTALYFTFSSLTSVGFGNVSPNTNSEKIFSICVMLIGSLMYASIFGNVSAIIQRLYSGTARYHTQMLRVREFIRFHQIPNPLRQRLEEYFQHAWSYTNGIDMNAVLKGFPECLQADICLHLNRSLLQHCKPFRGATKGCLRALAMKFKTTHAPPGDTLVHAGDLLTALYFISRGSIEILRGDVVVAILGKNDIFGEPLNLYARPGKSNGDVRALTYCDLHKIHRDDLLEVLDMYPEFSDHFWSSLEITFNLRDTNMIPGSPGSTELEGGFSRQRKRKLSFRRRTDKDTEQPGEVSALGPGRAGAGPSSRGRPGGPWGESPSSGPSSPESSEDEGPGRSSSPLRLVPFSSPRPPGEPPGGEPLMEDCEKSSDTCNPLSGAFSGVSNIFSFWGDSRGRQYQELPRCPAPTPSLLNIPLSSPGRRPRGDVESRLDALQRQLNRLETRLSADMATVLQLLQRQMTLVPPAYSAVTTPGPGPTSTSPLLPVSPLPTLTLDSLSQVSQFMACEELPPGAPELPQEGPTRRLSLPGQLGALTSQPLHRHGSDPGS

[4] = Inhibition of KATP
[5] = Inhibition of N-type calcium channel at 10 uM
[6] = Inhibition of L-type calcium channel at 10 uM
[7] = target: Melatonin receptor type 1A (Homo sapiens) (UniProt P48039); assay: Inhibition of human MT1 at 10 uM
Chain of Melatonin receptor type 1A (Homo sapiens) (P48039 whole entry): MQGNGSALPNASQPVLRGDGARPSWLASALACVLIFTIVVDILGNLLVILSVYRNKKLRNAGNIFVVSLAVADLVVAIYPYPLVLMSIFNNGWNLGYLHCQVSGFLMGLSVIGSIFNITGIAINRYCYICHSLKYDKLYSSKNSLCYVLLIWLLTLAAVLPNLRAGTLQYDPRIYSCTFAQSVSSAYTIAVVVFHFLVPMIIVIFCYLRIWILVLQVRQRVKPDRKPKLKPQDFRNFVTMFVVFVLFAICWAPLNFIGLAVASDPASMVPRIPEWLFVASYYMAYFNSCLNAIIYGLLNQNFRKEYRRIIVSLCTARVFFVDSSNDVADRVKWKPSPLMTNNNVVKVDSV

[8] = target: T1, Potassium voltage-gated channel subfamily KQT member 4 (Homo sapiens, UniProt P56696); assay: Antagonist activity at KCNQ4 expressed in CHO cells incubated for 3 mins by automated patch clamp assay; format: functional, cell-based
T1 sequence (P56696 whole entry): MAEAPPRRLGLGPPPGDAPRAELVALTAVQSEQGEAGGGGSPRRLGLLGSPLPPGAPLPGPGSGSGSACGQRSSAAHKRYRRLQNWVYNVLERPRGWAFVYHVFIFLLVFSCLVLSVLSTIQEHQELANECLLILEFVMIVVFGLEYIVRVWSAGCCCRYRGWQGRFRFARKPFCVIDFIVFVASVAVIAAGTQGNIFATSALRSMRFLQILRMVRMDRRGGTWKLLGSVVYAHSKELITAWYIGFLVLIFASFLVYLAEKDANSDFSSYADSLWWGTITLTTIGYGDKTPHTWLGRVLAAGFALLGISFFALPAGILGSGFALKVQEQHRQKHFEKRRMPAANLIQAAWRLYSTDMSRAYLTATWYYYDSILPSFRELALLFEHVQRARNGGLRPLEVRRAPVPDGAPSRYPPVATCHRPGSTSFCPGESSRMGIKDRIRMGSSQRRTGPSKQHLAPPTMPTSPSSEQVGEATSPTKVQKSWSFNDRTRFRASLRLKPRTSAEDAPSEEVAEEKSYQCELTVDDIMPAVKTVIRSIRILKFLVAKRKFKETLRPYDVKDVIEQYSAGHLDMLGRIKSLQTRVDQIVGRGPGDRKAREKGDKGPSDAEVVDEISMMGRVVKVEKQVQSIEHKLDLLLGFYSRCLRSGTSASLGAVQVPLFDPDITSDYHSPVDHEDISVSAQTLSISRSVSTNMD
Outline: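 Population patch clamp on CHO cells stably expressing KCNQ4, freshly dislodged at 7,000 cells/well in extracellular solution (mM: 137 NaCl, 4 KCl, 1 MgCl2, 1.8 CaCl2, 10 HEPES, 10 glucose, pH 7.4). Cells were perforated with 50 μg/ml amphotericin B, held at -70 mV, and stepped to +40 mV. Current was measured at +40 mV before and after 3 min compound exposure and expressed as percent change in the same well.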

[9] = target: Voltage-gated potassium channel, KQT; KCNQ2(Kv7.2)/KCNQ3(Kv7.3) (Homo sapiens, UniProt O43525+O43526); assay: Antagonist activity at KCNQ2/Q3 expressed in CHO cells incubated for 3 mins by automated patch clamp assay
Chain of Voltage-gated potassium channel, KQT; KCNQ2(Kv7.2)/KCNQ3(Kv7.3) (O43526 whole entry): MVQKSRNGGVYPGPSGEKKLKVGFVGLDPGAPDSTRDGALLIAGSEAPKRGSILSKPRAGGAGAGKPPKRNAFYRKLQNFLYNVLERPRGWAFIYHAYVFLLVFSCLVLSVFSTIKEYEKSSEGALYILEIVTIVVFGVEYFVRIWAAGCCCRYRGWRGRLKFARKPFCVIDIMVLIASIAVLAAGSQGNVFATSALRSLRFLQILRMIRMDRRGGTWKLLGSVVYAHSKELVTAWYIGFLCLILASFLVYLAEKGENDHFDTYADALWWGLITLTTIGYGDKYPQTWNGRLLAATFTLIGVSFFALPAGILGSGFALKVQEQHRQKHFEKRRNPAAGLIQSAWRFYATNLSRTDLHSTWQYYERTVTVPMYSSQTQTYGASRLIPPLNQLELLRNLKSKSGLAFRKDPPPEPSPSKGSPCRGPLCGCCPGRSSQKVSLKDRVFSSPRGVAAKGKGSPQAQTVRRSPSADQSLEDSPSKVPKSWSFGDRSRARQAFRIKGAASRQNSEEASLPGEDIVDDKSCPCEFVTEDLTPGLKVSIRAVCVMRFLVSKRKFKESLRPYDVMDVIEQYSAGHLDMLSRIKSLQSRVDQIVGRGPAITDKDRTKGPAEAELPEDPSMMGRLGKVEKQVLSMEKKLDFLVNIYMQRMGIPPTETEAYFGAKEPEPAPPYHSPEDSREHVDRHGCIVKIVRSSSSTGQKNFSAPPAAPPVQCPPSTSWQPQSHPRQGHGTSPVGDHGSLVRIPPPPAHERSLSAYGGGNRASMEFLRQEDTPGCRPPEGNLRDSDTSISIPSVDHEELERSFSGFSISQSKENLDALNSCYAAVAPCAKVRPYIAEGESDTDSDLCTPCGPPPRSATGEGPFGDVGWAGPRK
Chain of Voltage-gated potassium channel, KQT; KCNQ2(Kv7.2)/KCNQ3(Kv7.3) (O43525 whole entry): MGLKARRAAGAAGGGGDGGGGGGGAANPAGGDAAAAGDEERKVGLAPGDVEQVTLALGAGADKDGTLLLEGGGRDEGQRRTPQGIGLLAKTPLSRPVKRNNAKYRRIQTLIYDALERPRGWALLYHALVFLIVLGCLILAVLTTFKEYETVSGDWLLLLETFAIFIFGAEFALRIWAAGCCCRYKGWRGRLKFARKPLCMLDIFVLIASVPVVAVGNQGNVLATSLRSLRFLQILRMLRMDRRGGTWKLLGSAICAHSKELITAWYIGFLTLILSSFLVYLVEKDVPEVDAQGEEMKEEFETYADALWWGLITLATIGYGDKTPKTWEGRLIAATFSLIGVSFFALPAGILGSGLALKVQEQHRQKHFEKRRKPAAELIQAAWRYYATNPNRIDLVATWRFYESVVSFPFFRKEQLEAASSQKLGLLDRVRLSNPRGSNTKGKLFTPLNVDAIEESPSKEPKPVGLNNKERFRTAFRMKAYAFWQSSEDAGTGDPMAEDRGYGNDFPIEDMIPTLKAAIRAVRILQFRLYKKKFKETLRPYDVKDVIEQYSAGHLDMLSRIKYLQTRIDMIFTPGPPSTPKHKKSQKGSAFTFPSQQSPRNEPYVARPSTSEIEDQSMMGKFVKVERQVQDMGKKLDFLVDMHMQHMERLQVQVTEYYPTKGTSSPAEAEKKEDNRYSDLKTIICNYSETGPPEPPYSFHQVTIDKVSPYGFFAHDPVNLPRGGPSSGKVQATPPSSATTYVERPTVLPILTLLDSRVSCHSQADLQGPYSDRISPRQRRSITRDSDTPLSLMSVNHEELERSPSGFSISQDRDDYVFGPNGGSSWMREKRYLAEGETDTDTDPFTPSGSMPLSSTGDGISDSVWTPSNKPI

[10] = target: T2, Potassium voltage-gated channel subfamily KQT member 1 (Homo sapiens, UniProt P51787); assay: Antagonist activity at KCNQ1 expressed in CHO cells incubated for 3 mins by automated patch clamp assay
T2 sequence (P51787 whole entry): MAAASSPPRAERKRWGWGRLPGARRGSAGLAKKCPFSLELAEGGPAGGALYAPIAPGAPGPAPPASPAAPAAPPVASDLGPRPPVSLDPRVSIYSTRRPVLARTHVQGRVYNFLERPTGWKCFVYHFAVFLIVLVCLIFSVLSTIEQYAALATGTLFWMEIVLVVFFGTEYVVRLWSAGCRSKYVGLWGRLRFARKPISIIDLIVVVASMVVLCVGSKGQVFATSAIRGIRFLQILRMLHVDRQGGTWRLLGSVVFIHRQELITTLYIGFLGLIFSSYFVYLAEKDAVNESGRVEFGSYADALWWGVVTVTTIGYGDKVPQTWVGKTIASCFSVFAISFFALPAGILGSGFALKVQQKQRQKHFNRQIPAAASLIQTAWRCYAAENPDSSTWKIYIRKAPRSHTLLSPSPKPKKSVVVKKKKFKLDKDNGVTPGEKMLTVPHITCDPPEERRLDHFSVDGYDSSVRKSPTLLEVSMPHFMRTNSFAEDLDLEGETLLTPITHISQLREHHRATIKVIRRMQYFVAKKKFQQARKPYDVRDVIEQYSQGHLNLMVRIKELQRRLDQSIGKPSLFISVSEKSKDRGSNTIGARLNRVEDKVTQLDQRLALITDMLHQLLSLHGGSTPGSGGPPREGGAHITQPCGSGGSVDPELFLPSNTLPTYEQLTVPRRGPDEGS

[11] = target: Voltage-gated potassium channel, IKs; KCNQ1(Kv7.1)/KCNE1(MinK) (Homo sapiens, UniProt P15382+P51787); assay: Antagonist activity at KCNQ1/E1 expressed in CHO cells incubated for 3 mins by automated patch clamp assay
[12] = target: Potassium voltage-gated channel subfamily KQT member 2 (Homo sapiens, UniProt O43526); assay: Antagonist activity at KCNQ2 expressed in CHO cells incubated for 3 mins by automated patch clamp assay; format: functional, cell-based
Chain of Potassium voltage-gated channel subfamily KQT member 2 (O43526 whole entry): as the sequence (O43526 whole entry) above

Cytochrome P450 2D6 = Cytochrome P450 2D6 (Homo sapiens, UniProt P10635)
Chain of Cytochrome P450 2D6 (P10635 whole entry): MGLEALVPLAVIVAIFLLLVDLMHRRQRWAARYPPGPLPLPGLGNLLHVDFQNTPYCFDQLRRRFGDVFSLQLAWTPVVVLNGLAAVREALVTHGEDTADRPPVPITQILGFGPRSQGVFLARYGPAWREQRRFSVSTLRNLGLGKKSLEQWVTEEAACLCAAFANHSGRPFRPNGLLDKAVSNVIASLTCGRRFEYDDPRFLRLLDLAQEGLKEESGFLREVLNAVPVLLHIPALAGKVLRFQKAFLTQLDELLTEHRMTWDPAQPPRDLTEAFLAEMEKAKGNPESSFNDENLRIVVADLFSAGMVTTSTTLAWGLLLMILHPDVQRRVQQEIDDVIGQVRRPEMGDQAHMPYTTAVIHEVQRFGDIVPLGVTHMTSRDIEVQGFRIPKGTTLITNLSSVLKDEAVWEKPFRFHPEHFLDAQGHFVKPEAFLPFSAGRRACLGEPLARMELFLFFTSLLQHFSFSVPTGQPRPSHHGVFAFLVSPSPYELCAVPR

Cytochrome P450 2C9 = Cytochrome P450 2C9 (Homo sapiens, UniProt P11712)
Chain of Cytochrome P450 2C9 (P11712 whole entry): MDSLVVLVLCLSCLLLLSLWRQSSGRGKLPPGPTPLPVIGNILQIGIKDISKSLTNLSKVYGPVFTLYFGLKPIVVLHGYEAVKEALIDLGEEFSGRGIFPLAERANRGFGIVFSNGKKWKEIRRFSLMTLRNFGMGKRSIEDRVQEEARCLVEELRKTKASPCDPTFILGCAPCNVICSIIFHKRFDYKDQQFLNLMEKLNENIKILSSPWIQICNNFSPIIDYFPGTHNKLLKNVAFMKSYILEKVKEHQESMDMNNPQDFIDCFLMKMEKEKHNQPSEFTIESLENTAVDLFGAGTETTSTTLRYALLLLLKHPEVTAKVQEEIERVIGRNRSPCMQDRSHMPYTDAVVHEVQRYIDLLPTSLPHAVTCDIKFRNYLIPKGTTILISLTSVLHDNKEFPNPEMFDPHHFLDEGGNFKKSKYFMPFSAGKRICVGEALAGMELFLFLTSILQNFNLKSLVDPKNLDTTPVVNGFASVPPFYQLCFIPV

Cytochrome P450 1A2 = target: T3, Cytochrome P450 1A2 (Homo sapiens, UniProt P05177)
T3 sequence (P05177 whole entry): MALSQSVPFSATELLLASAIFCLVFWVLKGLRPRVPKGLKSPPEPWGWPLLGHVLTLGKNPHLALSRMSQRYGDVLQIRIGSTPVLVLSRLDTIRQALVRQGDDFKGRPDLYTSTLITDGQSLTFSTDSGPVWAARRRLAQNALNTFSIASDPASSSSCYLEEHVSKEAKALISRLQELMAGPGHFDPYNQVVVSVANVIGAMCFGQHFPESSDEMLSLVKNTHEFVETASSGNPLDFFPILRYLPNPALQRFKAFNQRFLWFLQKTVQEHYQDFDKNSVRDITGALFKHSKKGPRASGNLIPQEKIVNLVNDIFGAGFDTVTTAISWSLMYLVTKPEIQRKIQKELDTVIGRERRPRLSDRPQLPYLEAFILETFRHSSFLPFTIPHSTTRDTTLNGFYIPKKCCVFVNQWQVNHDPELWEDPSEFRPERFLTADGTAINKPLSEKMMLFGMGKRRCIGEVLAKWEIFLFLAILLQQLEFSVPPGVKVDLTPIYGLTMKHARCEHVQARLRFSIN

`CC[C@H](C(=O)Nc1ccccc1N1CCCC1)c1ccccc1` showed a Fu (Plasma) of 0.6%, a Fu (Brain) of 0.3% and a concentration at 1 h [1] of 208 ng/g. For the same compound, the concentration at 1 h [2] was 116 ng/mL, the “inhibition (INH)” value [3] was “Not Active” and the inhibition [4] was “inactive”. For the same compound, the inhibition [5] was “inactive”, the inhibition [6] was “inactive” and the inhibition [7] was 61%. It also gave an IC50 [8] of 0.2 µM, an IC50 [9] of 0.12 µM and an IC50 [10] of 2.92 µM. It also gave an IC50 [11] of 8.12 µM, an IC50 [12] of 0.07 µM and an IC50 (Cytochrome P450 2D6) of 19.9 µM. The IC50 (Cytochrome P450 2C9) was 18.9 µM and the IC50 (Cytochrome P450 1A2) was 6.1 µM.
